Among the data in ChEMBL document CHEMBL1155579, “Known and novel terpenes from Buddleja globosa displaying selective antifungal activity against dermatophytes” (2000) are Activity and MIC values, retold here.

Converted amounts (≈) assume the structure as drawn. The source made the active and inactive calls. No cut-off for these calls is given here.

Assay [1] deals with Scopulariopsis brevicaulis. Kind of assay: Antifungal activity against Scopulariopsis brevicaulis at 1000 ug/ml after 24 hrs.
Another assay deals with Trichophyton rubrum. Kind of assay: Antifungal activity against Trichophyton rubrum after 24 hrs.
Another assay concerns Epidermophyton floccosum. As to the kind of experiment: Antifungal activity against Epidermophyton floccosum after 24 hrs. Format: functional.
The next assay relates to Saccharomyces cerevisiae. As to the kind of experiment: Antifungal activity against Saccharomyces cerevisiae NCIMB 080178 at 1000 ug/ml after 24 hrs. Format: functional, organism-based. Put shortly:
(§1)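 Agar dilution in 96-well plates. Samples in DMSO, made up with sterile water, 1:2 serially diluted over six steps, then mixed with an equal volume of molten double-strength Sabouraud dextrose agar (200 µL per well). Yeasts were grown on SDA at 30 °C for 24 h and harvested in PBS. 100 µL inoculum (10⁵ CFU) was added per well and incubated at 30 °C for 24 h. Miconazole was the positive control.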

Assay [2] concerns Trichophyton interdigitale. Kind of assay: Antifungal activity against Trichophyton interdigitale EL 5171 after 24 hrs. Format: functional.
Another assay has as its system Penicillium chrysogenum. As to the kind of experiment: Antifungal activity against Penicillium notatum ATCC 11654 at 1000 ug/ml after 24 hrs. Type of assay: functional, organism-based.
Assay [3] concerns Neoscytalidium dimidiatum. As to the kind of experiment: Antifungal activity against Scytalidium dimidiatum at 1000 ug/ml after 24 hrs. Type of assay: functional, organism-based.
Another assay relates to Candida albicans. As to the kind of experiment: Antifungal activity against Candida albicans ATCC 10234 at 1000 ug/ml after 24 hrs. Format: functional, organism-based. The method in brief: as §1
Another assay concerns Aspergillus niger. As to the kind of experiment: Antifungal activity against Aspergillus niger ATCC 16404 at 1000 ug/ml after 24 hrs. Type of assay: functional, organism-based.

The MIC is the least concentration at which growth counts as inhibited.

Consider `C=C1CC/C=C(\C)C(=O)[C@H](O)[C@@H]2[C@@H]1CC2(C)C` [BUDDLEDIN B], for which the outcome (in [1]; in the assay on Saccharomyces cerevisiae; in the assay on Penicillium chrysogenum; in assay [3]; in the assay with Candida albicans; with Aspergillus niger) was inactive. Further, the MIC (against Trichophyton rubrum; against Epidermophyton floccosum; in assay [2]) was 51 µM (≈ 12 µg/mL) in each case.
Regarding `C=C1CC/C=C(\C)C(=O)[C@H](OC(C)=O)[C@@H]2[C@@H]1CC2(C)C` [BUDDLEDIN A], the outcome (in assay [1]; in the assay on Saccharomyces cerevisiae; in the assay on Penicillium chrysogenum; in [3]; in the assay on Candida albicans; in the assay with Aspergillus niger) was inactive. Further, the MIC (with Trichophyton rubrum; with Epidermophyton floccosum; in assay [2]) was 43 µM (≈ 11.9 µg/mL) throughout.
For the compound `CC(C)[C@]1(O)C(=O)C=C2[C@@]3(CC[C@H]4C(C)(C)CCC[C@]24C)[C@@H]2C(=O)[C@@](O)(C(C)C)[C@@H](C4=C2[C@@]2(C)CCCC(C)(C)[C@@H]2CC4)[C@H]31` [MAYTENONE], the outcome (in assay [1]; in the assay on Saccharomyces cerevisiae; in the assay with Penicillium chrysogenum; in assay [3]; in the assay with Candida albicans; in the assay with Aspergillus niger) was inactive. Further, the minimum inhibitory concentration (MIC) (in the assay on Trichophyton rubrum; against Epidermophyton floccosum; in assay [2]) was 625 µM (≈ 378 µg/mL) in each case.
For `CC(C)C1=CC=C2C(=CC[C@H]3C(C)(C)CCC[C@]23C)C1=O` [DEOXYBUDDLEJONE], the outcome (in assay [1]; with Saccharomyces cerevisiae; with Penicillium chrysogenum; in assay [3]; in the assay with Candida albicans; with Aspergillus niger) was inactive. Also, the MIC (against Trichophyton rubrum; in the assay with Epidermophyton floccosum; in [2]) was 2640 µM (≈ 751 µg/mL) each time.
On to `Clc1ccc(COC(Cn2ccnc2)c2ccc(Cl)cc2Cl)c(Cl)c1` (centres undefined) [MICONAZOLE], for which the result (in assay [1]; in the assay with Saccharomyces cerevisiae; in the assay on Penicillium chrysogenum; in [3]; in the assay with Candida albicans; with Aspergillus niger) was inactive. For the same compound, the MIC (with Trichophyton rubrum; against Epidermophyton floccosum; in assay [2]) was 5 µM (≈ 2.08 µg/mL) in each case.
For `CC(C)C1=CC=C2C(=C(O)C[C@H]3C(C)(C)CCC[C@]23C)C1=O` [BUDDLEJONE], the outcome (in assay [1]; with Saccharomyces cerevisiae; with Penicillium chrysogenum; in assay [3]; in the assay on Candida albicans; in the assay on Aspergillus niger) was inactive. Moreover, the MIC (in the assay with Trichophyton rubrum; against Epidermophyton floccosum; in assay [2]) was 2500 µM (≈ 751 µg/mL) each time.
